This note sets out measurements from PubChem BioAssay.

Test [1] is described as follows: inhibitors of TNFa-induced NFkB p65 translocation, primary screen, imaging, HUVEC, MLSMR starter and 10KST1 sets (AID 438;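 active = inhibition above 20% together with a positive visual image hit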;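 also: compound added about 3h40 before a 20 min TNFalpha stimulation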;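 as to inhibition: signal is the nuclear over cytoplasmic p65 intensity ratio per well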). Conditions: HUVEC TNFa-induced p65 nuclear translocation; cell count: measured here: nuclei count (cytotoxicity indicator), at 2.08 µM; inhibition: at 2 µM, stronger effect = higher value, 0% TNFa-plus-vehicle, 100% no-TNFa wells.
A short description of test [2]: inhibitors of mutant huntingtin aggregation, primary screen, imaging, exon1htt(103Q)mCFP cells, high-content imaging (AID 483;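 active = visual image review flags a hit and inhibition of aggregation exceeds 20%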;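 also: compound exposure lasted 3 days before fixation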;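 as to nuclei count: percent of the per-plate median nuclei count of sample wells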). Conditions: exon1htt(103Q)mCFP cell line, aggregate imaging, at 2 µM; inhibition of aggregation: stronger effect = higher value; nuclei count: measured here: cell count, toxicity.
A short description of test [3]: inhibitors of E-selectin induction by TNFa, primary screen, imaging, HUVEC, immunofluorescence, MLSMR starter and 10KST1 sets (AID 487;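 active = visually confirmed hit in the image check and inhibition above 20%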;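 as to inhibition: signal is fraction of cell area covered by stained E-selectin grains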;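 as to nuclei count: 100% = median nuclei count of all wells on the same plate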). Conditions: HUVEC TNFalpha-induced E-selectin immunofluorescence imaging, at 2 µM; inhibition: stronger effect = higher value; nuclei count: measured here: cell number, toxicity.
Test [4] has as its target Voltage-gated potassium channel subunit beta-2 (Rattus norvegicus) (UniProt P62483). Briefly: KvBeta enzyme negative modulators, primary screen, biochemical, NADPH fluorescence (AID 622).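 Also: slope of raw intensity against log time taken from 70 to 1610 s.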 Conditions: recombinant KvBeta, 4-cyanobenzaldehyde reduction, at 10 µM, stronger effect = higher value.
For test [5] the target is unchanged. Description: KvBeta positive modulators, primary screen, biochemical, NADPH fluorescence (AID 623;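 active = NADPH fluorescence slope more negative than the mean of all samples by about 3 SD, 99.7% confidence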;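 also: fluorescence intensity change per second fitted from 20 to 320 s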). Conditions: Recombinant KvBeta, NADPH fluorescence decrease slope, 10 min; at 10 µM; stronger effect = lower value.
The target of test [6] is Alpha-2C adrenergic receptor (Homo sapiens) (UniProt P18825). Briefly: modulators of alpha2C/GIRK thallium flux, primary screen, cell-based, HEK293 alpha2C/GIRK1/2 (AID 624;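 active = fluorescence slope after compound addition differing from the mean of all screened samples at 99.7% confidence, in either direction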;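 also: slope of fluorescence ratio to pre-addition baseline per second over 15 to 24 s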). Conditions: thallium flux BTC fluorescence, at 10 µM, actives lie on both sides.
Alpha-2C adrenergic receptor (Homo sapiens), sequence (P18825 whole entry, looked up): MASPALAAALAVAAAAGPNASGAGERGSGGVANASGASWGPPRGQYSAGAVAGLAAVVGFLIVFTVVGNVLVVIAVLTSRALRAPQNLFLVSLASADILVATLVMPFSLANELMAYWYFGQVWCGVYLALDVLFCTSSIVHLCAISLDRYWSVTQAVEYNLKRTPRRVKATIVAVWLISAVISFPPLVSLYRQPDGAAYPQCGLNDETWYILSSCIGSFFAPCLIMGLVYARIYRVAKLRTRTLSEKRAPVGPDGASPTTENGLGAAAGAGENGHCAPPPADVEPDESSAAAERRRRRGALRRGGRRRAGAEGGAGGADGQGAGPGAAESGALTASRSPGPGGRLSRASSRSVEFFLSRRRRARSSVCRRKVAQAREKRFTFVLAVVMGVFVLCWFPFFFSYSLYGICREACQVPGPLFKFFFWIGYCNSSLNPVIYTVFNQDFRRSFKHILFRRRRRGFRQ
Test [7] is described as follows: inhibitors of larval lipid processing in zebrafish, primary screen, whole organism, PED6 fluorescence, gall bladder and intestine (AID 686;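 active = a full or partial loss of lipid-probe fluorescence in the fish gall bladder, intestine or both, judged by eye; inactive = no fluorescence loss, or compound toxic to the fish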;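 also: larvae 5 to 7 days old with five fish per well; signal comes from phospholipase A2 cleavage of quenched PED6 carried via bile; overnight exposure to compound and PED6 before scoring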). Conditions: Zebrafish larvae PED6 lipid processing, fluorescence scoring; screened at 20 µM (by protocol). The procedure, abridged:
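Test system – live zebrafish larvae aged 5-7 days, whole organism · Buffer or medium – E3 fish medium · Reagent – quenched phospholipase substrate PED6, 100 nM final, ingested by larvae · Doses – 20 µM single dose · Incubation – overnight compound and PED6 incubation · Technique – visual fluorescence microscopy scoring of gall bladder, gut · Read-out basis – visual per-well fluorescence inhibition score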

A short description of test [8]: inhibitors of Sendai virus-induced IRF3 signaling, primary screen, TLR/RLR signaling modifier project, cell-based, Sendai virus stimulus, luciferase, 10K MLSCN set (AID 602276;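 active = inhibition at or above 50% at 10 µM; inactive = inhibition below 50%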;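 also: firefly luciferase from ISG56 promoter only with Renilla not read in this screen; 0% = Sendai virus plus DMSO and 100% = medium plus DMSO without virus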). Conditions: HEK293 RL24 IRF3 luciferase reporter, at 10 µM, stronger effect = higher value. For orientation: In a reporter assay the amount or activity of a reporter protein is the signal.
The nature of test [9]: inhibitors of poly I:C-induced TLR3 signaling, primary screen, cell-based, poly I:C stimulus, luciferase, 10K MLSCN set (AID 602277;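 active = inhibition of the reporter signal at or above 50%; inactive = inhibition below 50%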). Conditions: HEK293-TLR3 RL24 IRF3 luciferase reporter, at 10 µM, stronger effect = higher value.

Structures are written as SMILES. The source made the active and inactive calls.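 The calls were made as follows, unless noted: active = fluorescence slope higher than the sample average by over 3 SD (cut at about -0.22 in these data, passing the limit was not always enough); inactive = the rest.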

Voltage-gated potassium channel subunit beta-2 (Rattus norvegicus), sequence (P62483 whole entry, looked up): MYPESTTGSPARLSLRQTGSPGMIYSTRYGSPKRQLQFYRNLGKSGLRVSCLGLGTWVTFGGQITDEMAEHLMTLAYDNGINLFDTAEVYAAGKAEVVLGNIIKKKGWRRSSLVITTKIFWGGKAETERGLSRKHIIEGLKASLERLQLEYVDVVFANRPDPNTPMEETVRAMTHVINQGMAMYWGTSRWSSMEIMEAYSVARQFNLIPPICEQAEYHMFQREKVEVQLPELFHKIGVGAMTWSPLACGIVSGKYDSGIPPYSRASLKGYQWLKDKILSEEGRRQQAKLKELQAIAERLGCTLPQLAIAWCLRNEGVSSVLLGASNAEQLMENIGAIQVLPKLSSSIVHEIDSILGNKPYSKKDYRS

As for `Cc1ccc(Nc2nc(N)nc(CN3CCN(Cc4ccc5c(c4)OCO5)CC3)n2)cc1`, the cell count in test [1] was determined as 385. In addition, the inhibition (usually the change of the read-out against control, counted positive when it falls) in test [1] was 4.6% (inactive); in [3], -82.2% (inactive); in test [8] it was 1.9% (inactive); in [9], 7.26% (inactive). In test [2], the inhibition of aggregation was 54.3% (active). Moreover, the figures for the nuclei count in test [2] and in test [3] were 91.6% and 102%, respectively. In addition, the fluorescence slope in [4] is -0.367 (inactive). The NADPH fluorescence slope in test [5] was -4.6e-05 (inactive). The slope in test [6] was 0.00487 (inactive). The outcome in test [7] was inactive.

For the compound `CCCn1c(SCC(=O)NC(=O)NCc2ccco2)n[nH]c1=O`, the cell count in test [1] is 424. The inhibition in [1] was 3.7% (inactive); in test [3], -178% (inactive); in test [8] it was 2.79% (inactive); in test [9], 15.3% (inactive). Moreover, the inhibition of aggregation in [2] was -7.6% (inactive). Besides, the nuclei count in [2] was found to be 73.3%; in [3], 117%. Further, in test [4], the fluorescence slope was -0.39 (inactive). The NADPH fluorescence slope in test [5] is -3.4e-05 (inactive). Further, the slope in test [6] is 0.00519 (inactive). For the same compound, in test [7], the outcome was inactive.

With `O=S(=O)(Nn1cnnc1)c1ccccc1Cl`, the cell count in [1] is 647. Also, the inhibition in [1] was 4.3% (inactive); in test [3], 45.5% (inactive); in test [8] it was -7.35% (inactive); in [9] it was -10.4% (inactive). In addition, the inhibition of aggregation in test [2] is -12.3% (inactive). In addition, the nuclei count in test [2] worked out at 99%; in test [3] it was 81.7%. Also, the fluorescence slope in test [4] is -0.402 (inactive). Further, in [5], the NADPH fluorescence slope is -8.6e-06 (inactive). For the same compound, in test [6], the slope is 0.00434 (inactive). The outcome in test [7] was inactive.

In the case of `Cc1cccc(-n2ncc3c(NCc4cccs4)ncnc32)c1`, in test [1], the cell count amounted to 667. Moreover, the inhibition in test [1] was 6.7% (inactive); in [3], -119% (inactive); in test [8] it was -36.3% (inactive); in [9], -95% (inactive). Besides, the inhibition of aggregation in test [2] is 0.1% (inactive). For the same compound, the nuclei count in test [2] stood at 99.5%; in [3], 108%. Also, the fluorescence slope in [4] is -0.458 (inactive). Besides, in test [5], the NADPH fluorescence slope was -2.6e-05 (inactive). Moreover, in test [6], the slope is 0.00473 (inactive). Moreover, in [7], the compound was called inactive.

For `CC12CCC(C(=O)N3CCN(C(=O)C45CCC(C)(C(=O)O4)C5(C)C)CC3)(OC1=O)C2(C)C`, in [1], the cell count stood at 575. Moreover, the inhibition is -8.7% (inactive) in test [1], -42.4% (inactive) in test [3], -54.1% (inactive) in test [8] and 99.3% (active) in test [9]. In test [2], the inhibition of aggregation was -6.1% (inactive). Moreover, the nuclei count stood at 108% in test [2] and 140% in test [3]. In addition, in test [4], the fluorescence slope is -0.391 (inactive). Further, the NADPH fluorescence slope in test [5] was -7.7e-05 (inactive). Moreover, the slope in [6] was 0.00544 (inactive). Besides, the result in [7] was inactive.

Take `CC1CN(C(=O)CSc2ncnc3sccc23)CC(C)O1` (stereo not given): the cell count in test [1] turned out to be 356. Besides, the inhibition in test [1] was -0.9% (inactive); in [3] it was -1.1% (inactive); in test [8], 10.7% (inactive); in test [9], 11% (inactive). Further, the inhibition of aggregation in [2] is -13.4% (inactive). Further, the nuclei count in [2] worked out at 98.3%; in test [3], 102%. Moreover, in test [4], the fluorescence slope is -0.469 (inactive). In addition, the NADPH fluorescence slope in [5] is -2.6e-05 (inactive). Further, the slope in test [6] was 0.0052 (inactive). The compound was called inactive in test [7].

Consider `COc1ccc2cc(C#N)c(N3CCN(Cc4nnnn4CCC(C)C)CC3)nc2c1`, for which, in [1], the cell count is 363. Also, the inhibition was 7% (inactive) in test [1], -5.8% (inactive) in [3], 12.8% (inactive) in test [8] and -2.3% (inactive) in test [9]. The inhibition of aggregation in [2] was 20.7% (inactive). Also, the nuclei count in test [2] is 85.8%; in test [3] it was 78.1%. Moreover, the fluorescence slope in test [4] was -0.379 (inactive). The NADPH fluorescence slope in test [5] is -3.8e-05 (inactive). Besides, the slope in [6] is 0.00501 (inactive). The result in [7] was inactive.

Turning to `O=C(CN1CCN(c2nc(-c3ccc(Cl)cc3)cs2)CC1)NCc1ccco1`, the cell count in test [1] amounted to 638. Moreover, the inhibition in [1] was -7.3% (inactive); in test [3], -53.5% (inactive); in test [8], -3.86% (inactive); in [9], 98.3% (active). In test [2], the inhibition of aggregation is 9.3% (inactive). The values for the nuclei count in test [2] and in test [3] were 90.1% and 108%, respectively. The fluorescence slope in test [4] was -0.463 (inactive). In addition, the NADPH fluorescence slope in test [5] was -3.9e-05 (inactive). Besides, the slope in test [6] is 0.00435 (inactive). The compound was called inactive in test [7].

In the case of `Cn1c(=O)[nH]c(=O)c2c1nc(N1CCOCC1)n2CC(O)COc1ccc2ccccc2c1` (stereo not given), the cell count in [1] came out at 438. The inhibition was -4.5% (inactive) in test [1], -54.4% (inactive) in [3], 15.8% (inactive) in test [8] and 19.3% (inactive) in [9]. Moreover, the inhibition of aggregation in test [2] was 10.8% (inactive). In addition, the nuclei count in test [2] is 107%; in test [3], 120%. The fluorescence slope in test [4] was -0.44 (inactive). The NADPH fluorescence slope in test [5] was -3.2e-05 (inactive). Besides, in test [6], the slope was 0.00556 (inactive). Besides, the result in [7] was inactive.

As to `FC(F)(F)c1ccc(Sc2nnc(-c3cccs3)n2CC2CCCO2)nc1` (stereo not given), in test [1], the cell count was 357. Also, the inhibition in [1] is -21.4% (inactive); in test [3], -85.5% (inactive); in test [8], 13.6% (inactive); in test [9], 6.99% (inactive). Also, the inhibition of aggregation in test [2] was -3% (inactive). For the same compound, the nuclei count stood at 83.2% in test [2] and 104% in test [3]. The fluorescence slope in test [4] was -0.424 (inactive). Moreover, the NADPH fluorescence slope in [5] is -7.7e-06 (inactive). The slope in test [6] was 0.00449 (inactive). Besides, the call in test [7] was inactive.
